M5 PAM: CHRM5 positive allosteric modulation; P08912; CHO-K1 hM5, Fluo-8 calcium, ACh EC20 PAM; 0% = ACh EC20, 100% = ACh EC100; activation, % at 3 µM; 360,000 compounds, 0.3% hits;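 active = activation above the run cutoff, the mean activation of all test compounds plus 3 SD, cut at about 18% in these data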
Target sequence (P08912 whole entry, looked up): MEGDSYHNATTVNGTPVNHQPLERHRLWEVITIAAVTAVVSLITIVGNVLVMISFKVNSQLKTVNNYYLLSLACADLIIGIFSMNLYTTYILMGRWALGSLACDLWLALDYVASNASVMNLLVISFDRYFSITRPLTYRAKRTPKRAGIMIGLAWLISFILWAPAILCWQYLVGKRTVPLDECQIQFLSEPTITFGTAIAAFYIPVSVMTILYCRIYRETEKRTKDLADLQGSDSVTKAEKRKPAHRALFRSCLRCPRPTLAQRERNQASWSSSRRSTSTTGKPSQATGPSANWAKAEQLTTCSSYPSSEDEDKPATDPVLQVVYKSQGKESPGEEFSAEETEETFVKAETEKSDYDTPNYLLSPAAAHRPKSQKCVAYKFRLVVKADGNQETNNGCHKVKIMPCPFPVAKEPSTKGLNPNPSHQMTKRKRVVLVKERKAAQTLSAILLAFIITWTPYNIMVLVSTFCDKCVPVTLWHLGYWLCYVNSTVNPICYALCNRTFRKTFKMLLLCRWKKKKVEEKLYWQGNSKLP
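Test system: CHO-K1 hM5 cells / Doses: single-point, 3 µM nominal / Times: Post-acetylcholine fluorescence recording 140 s / Technique: Fluo-8 calcium fluorescence / Measure: Max/basal fluorescence ratio as % of EC20–EC100 ACh window / Benchmarks: low control EC20 acetylcholine (0%), high control EC100 acetylcholine (100%) / Replicates: one well per compound, no replicates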
CHRM4 agonist: agonists of human muscarinic M4 receptor (CHRM4); P08173; CHO-K1 hM4/Gqi5, Fluo-8 calcium fluorescence; vehicle 0%, full acetylcholine response 100%; activation, % at 3 µM; 360,000 compounds, 0.14% hits;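 active = activation above the run mean over all test wells plus 3 SD, cut at about 32% in these data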;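 note: peak over basal fluorescence ratio per well then scaled between controls; 0% = DMSO wells and 100% = acetylcholine at EC100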
CHRM4 PAM: CHRM4 positive allosteric modulation; P08173; CHO-K1 hM4/Gqi5, Fluo-8 calcium fluorescence, ACh EC20; 0% = ACh EC20, 100% = maximal ACh; activation, % at 3 µM; 360,000 compounds, 0.4% hits;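 active = activation above its plate's cutoff, the mean activation of sample wells plus 3 SD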
M5 ag: agonists of human muscarinic M5 receptor (CHRM5); P08912; CHO-K1 hM5 cells, Fluo-8 calcium fluorescence; 0% DMSO wells, 100% maximal acetylcholine response; activation, % at 3 µM; 360,000 compounds, 0.19% hits; AID 624037;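 active = activation above the run's mean over test compounds plus 3 SD, cut at about 23% in these data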;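 note: signal is peak over basal fluorescence ratio across the kinetic read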
CHRM4 antagonist: blocks acetylcholine activation of human M4 receptor; P08173; CHO-hM4 cells, ACh EC80, Fluo-8 calcium fluorescence; inhibition, % at 3 µM; 360,000 compounds, 0.73% hits;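 active = inhibition above its plate's cutoff, the mean inhibition of sample wells plus 3 SD, cut at about 27% in these data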;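 note: 0% = acetylcholine EC80 with DMSO and 100% = DMSO without agonist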
CHRM5 antagonist: antagonists of human muscarinic M5 receptor (CHRM5); CHO-hM5 cells, Fluo-8 calcium fluorescence, ACh EC80; inhibition, % at 3 µM; 360,000 compounds, 0.59% hits; AID 624040;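 active = inhibition above a per-plate cutoff, the mean of that plate's test compounds plus 3 SD, cut at about 27% in these data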;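 note: 0% = acetylcholine EC80 with DMSO and 100% = DMSO without agonist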
Active calls of the source: *. Compounds with a hit are over-represented: about 1.8% of the library has one in this group of screens.

SMILES	M5 PAM	CHRM4 agonist	CHRM4 PAM	M5 ag	CHRM4 antagonist	CHRM5 antagonist
CCSc1nnc(NC(=O)NC(CC)(C(F)(F)F)C(F)(F)F)s1	-21	9	-9	3	8	31*
O=[N+]([O-])c1cccc(-c2nnc(C3CC3)o2)c1	36*	0	16	11	-12	15
Nc1nnc(-c2cccc([N+](=O)[O-])c2)o1	-2	2	-9	-4	7	7
COc1cc(C2c3cc4c(cc3C(O)C3COCC23)OCO4)cc(OC)c1OC (configuration not stated)	12	0	3	7	-4	14
CC1(C(=O)NCc2ccccc2)CCC(=O)N1CCCn1ccnc1 (configuration not stated)	-2	0	-5	2	-5	-2
Cc1cc2ccccc2n1CCNC(=O)c1ccc(Br)o1	-11	2	-8	0	-4	27*
COc1ccc(NC(=O)c2cc(C3CCCCN3C(=O)c3ccccc3)on2)c(C)c1 (configuration not stated)	-2	2	1	-1	-4	6
Cc1cnc(CNC(=O)c2ccc3sc([C@@H]4O[C@H](CO)[C@H](O)[C@H](O)[C@H]4O)nc3c2)cn1	-2	0	-3	-1	7	2
COc1ccc(C(=O)N2CCN(c3nc(C4CC4)nc4sc(C)c(C)c34)CC2)cc1	-1	0	20*	-4	-2	1
O=c1n(Cc2ccccc2)c(O)c2n1Cc1ccccc1N=C2c1ccccc1	-9	11	-3	4	-7	2
CCn1c(NCc2ccccn2)nc2c1c(=O)n(C)c(=O)n2C	3	2	40*	2	-12	-5
CC[N+]1(CC(O)COC2CC(C)CC(C)(C)C2)CCOCC1 (configuration not stated)	-6	0	-33	-18	29*	7
Cc1nc2ccc(NC(=O)c3cc(S(=O)(=O)N(C)c4ccccc4)ccc3Cl)cc2s1	-16	20	-21	12	7	29*
Cc1cc2c(cc1C)-n1nnnc1C(N1CCN(CC(=O)NC(C)C)CC1)C(=O)N2 (configuration not stated)	1	1	1	0	-1	2
O=C(O)C1CCC2CCCC21 (configuration not stated)	0	1	-2	1	3	2
Nc1ncnc2c1ncn2[C@@H]1O[C@H](C(=O)Nc2cc(C(F)(F)F)cc(C(F)(F)F)c2)[C@@H](O)[C@H]1O	2	4	-1	1	-5	12
O=C(O)c1ccccc1C(=O)Nc1ccccn1	-2	0	7	0	10	-3
O=C(CCC(=O)N1CCN(c2ccc(Cl)c(Cl)c2)CC1)c1ccccc1	-15	11	-9	3	17	27*
COc1ccc(S(=O)(=O)NC(=O)C2(C)CCN2C(=O)Cc2cccc3ccccc23)cc1 (configuration not stated)	1	0	0	0	-2	-1
CN(C(=O)CN1CCN(c2cc(-c3ccc(-c4ccccc4)cc3)ncn2)CC1)c1ccccc1	-10	15	-8	3	9	18
CCc1ccc(-c2cc3c(=O)n(CC(=O)NCCCN4CCC(Cc5ccccc5)CC4)nc(C)n3n2)cc1	-8	7	-10	-8	40*	11
O=C(CSc1nc2ccccc2c(=O)[nH]1)c1ccccc1	-3	3	7	2	-8	-4
CCCCCCCCCCCCCCCC[N+](C)(C)Cc1ccc(F)cc1	-35	0	-10	-13	36*	21
Cc1cc(N/N=C/c2ccc(O)cc2O)nc(-c2ccccc2O)n1	-17	21	-25	5	30*	24
CCOC(=O)N1CCC(N2CCN(Cc3ccc(F)c(F)c3)C(CCO)C2)CC1 (configuration not stated)	3	1	2	-9	-1	-2

Screening results as filed in PubChem.
